ChEMBL document CHEMBL1126115, “Synthesis of a homologous series of ketomethylene arginyl pseudodipeptides and application to low molecular weight hirudin-like thrombin inhibitors” (J Med Chem, 1992)
Starred links: 1 amine or outer side, 2 acyl side, 3 side chain; linkers in the order of their positions; H or OH if unused. Non-standard residues stand in square brackets, D forms with d. Residues, ends and D or L forms follow the SMILES beside them. X1 = NC(N)=NCCCC(N[*:1])C(=O)CCCCC(=O)[*:2]; X2 = O=C(C/C=C/CN[*:1])[*:2]

tested on: Rattus norvegicus; test: Antithrombotic effect compared to recombinant hirudin in the rat rretiovenous shunt model after intravenous administration; type: functional
Outline: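 Urethane-anaesthetised rats on a temperature-controlled heating plate; right carotid artery and left jugular vein catheterised and joined by a 2-cm glass capillary (1 mm internal diameter) as thrombogenic surface. Compound or saline given intravenously 5 min before the shunt was opened. Patency followed by capillary temperature rise (thermocouple). ED15 is the dose giving a 15-min prolongation of shunt patency.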

| Structure (SMILES) | ED15 [mg/kg] |
| --- | --- |
| CC[C@H](C)[C@H](NC(=O)[C@@H]1CCCN1C(=O)[C@H](CCC(=O)O)NC(=O)[C@H](Cc1ccccc1)NC(=O)[C@H](CC(=O)O)NC(=O)C/C=C/CNC(=O)C/C=C/CNC(=O)CCCCC(=O)[C@H](CCCN=C(N)N)NC(=O)[C@@H]1CCCN1C(=O)[C@@H](Cc1ccccc1)NC(C)=O)C(=O)N1CCC[C@H]1C(=O)N[C@@H](CC(C)C)C(=O)O | 6.27 |

target: Prothrombin (Homo sapiens, UniProt P00734); test: Compound was evaluated for their ability to inhibit the alpha-thrombin-mediated hydrolysis of the fluorescent substrate Tos-Gly-Pro-Arg-Amc
Outline: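 Human α-thrombin (30 pM) added to start the reaction, 25 °C, 0.1 M Tris-HCl pH 7.8 with 0.1 M NaCl and 0.1% PEG 6000. […] Initial rates of Amc fluorescence read at ex 383/em 455 nm, calibrated against free 7-amino-4-methylcoumarin. Ki obtained by nonlinear fit to a competitive inhibition equation.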

| Structure (SMILES) | Ki [nM] |
| --- | --- |
| CC[C@H](C)[C@H](NC(=O)[C@H](CCC(=O)O)NC(=O)[C@H](CCC(=O)O)NC(=O)[C@H](Cc1ccccc1)NC(=O)[C@H](CC(=O)O)NC(=O)CNC(=O)[C@H](CC(=O)O)NC(=O)[C@H](CC(N)=O)NC(=O)[C@H](Cc1c[nH]cn1)NC(=O)[C@H](CO)NC(=O)[C@H](CCC(N)=O)NC(=O)CCCC(=O)[C@H](CCCN=C(N)N)NC(=O)[C@@H]1CCCN1C(=O)[C@H](Cc1ccccc1)NC(C)=O)C(=O)N1CCC[C@H]1C(=O)N[C@@H](CCC(=O)O)C(=O)N[C@@H](CCC(=O)O)C(=O)N[C@@H](Cc1ccc(O)cc1)C(=O)N[C@@H](CC(C)C)C(=O)N[C@@H](CCC(N)=O)C(=O)O | 0.56 |
| CC[C@H](C)[C@H](NC(=O)[C@H](CCC(=O)O)NC(=O)[C@H](CCC(=O)O)NC(=O)[C@H](Cc1ccccc1)NC(=O)[C@H](CC(=O)O)NC(=O)CNC(=O)[C@H](CC(=O)O)NC(=O)[C@H](CC(N)=O)NC(=O)[C@H](Cc1c[nH]cn1)NC(=O)[C@H](CO)NC(=O)[C@H](CCC(N)=O)NC(=O)CC(=O)[C@H](CCCN=C(N)N)NC(=O)[C@@H]1CCCN1C(=O)[C@H](Cc1ccccc1)NC(C)=O)C(=O)N1CCC[C@H]1C(=O)N[C@@H](CCC(=O)O)C(=O)N[C@@H](CCC(=O)O)C(=O)N[C@@H](Cc1ccc(O)cc1)C(=O)N[C@@H](CC(C)C)C(=O)N[C@@H](CCC(N)=O)C(=O)O | 3.8 |
| CC[C@H](C)[C@H](NC(=O)[C@H](CCC(=O)O)NC(=O)[C@H](CCC(=O)O)NC(=O)[C@H](Cc1ccccc1)NC(=O)[C@H](CC(=O)O)NC(=O)CNC(=O)[C@H](CC(=O)O)NC(=O)[C@H](CC(N)=O)NC(=O)[C@H](Cc1c[nH]cn1)NC(=O)[C@H](CO)NC(=O)[C@H](CCC(N)=O)NC(=O)CCCCC(=O)[C@H](CCCN=C(N)N)NC(=O)[C@@H]1CCCN1C(=O)[C@H](Cc1ccccc1)NC(C)=O)C(=O)N1CCC[C@H]1C(=O)N[C@@H](CCC(=O)O)C(=O)N[C@@H](CCC(=O)O)C(=O)N[C@@H](Cc1ccc(O)cc1)C(=O)N[C@@H](CC(C)C)C(=O)N[C@@H](CCC(N)=O)C(=O)O | 0.14 |
| CC[C@H](C)[C@H](NC(=O)[C@@H]1CCCN1C(=O)[C@H](CCC(=O)O)NC(=O)[C@H](Cc1ccccc1)NC(=O)[C@H](CC(=O)O)NC(=O)C/C=C/CNC(=O)C/C=C/CNC(=O)CCCCC(=O)C(CCCN=C(N)N)NC(=O)[C@@H]1CCCN1C(=O)[C@H](Cc1ccccc1)NC(C)=O)C(=O)N1CCC[C@H]1C(=O)N[C@@H](CC(C)C)C(=O)O (stereo partly drawn) | 3.5 |
| CC[C@H](C)[C@H](NC(=O)[C@@H]1CCCN1C(=O)[C@H](CCC(=O)O)NC(=O)[C@H](Cc1ccccc1)NC(=O)[C@H](CC(=O)O)NC(=O)C/C=C/CNC(=O)C/C=C/CNC(=O)C/C=C/CNC(=O)CCCCC(=O)C(CCCN=C(N)N)NC(=O)[C@@H]1CCCN1C(=O)[C@H](Cc1ccccc1)NC(C)=O)C(=O)N1CCC[C@H]1C(=O)N[C@@H](CC(C)C)C(=O)O (stereo partly drawn) (Ac-FP[X1][X2][X2][X2]DFEPIPL-OH) | 3.2 |
| CC[C@H](C)[C@H](NC(=O)[C@@H]1CCCN1C(=O)[C@H](CCC(=O)O)NC(=O)[C@H](Cc1ccccc1)NC(=O)[C@H](CC(=O)O)NC(=O)C/C=C/CNC(=O)CCCCC(=O)[C@H](CCCN=C(N)N)NC(=O)[C@@H]1CCCN1C(=O)[C@H](Cc1ccccc1)NC(C)=O)C(=O)N1CCC[C@H]1C(=O)N[C@@H](CC(C)C)C(=O)O (HELM PEPTIDE1{[ac].F.P.[NC(N)=NCCC[C@H](N[*:1])C(=O)CCCCC(=O)[*:2]].[O=C(C/C=C/CN[*:1])[*:2]].D.F.E.P.I.P.L}$$$$V2.0) | 300 |
| CC[C@H](C)[C@H](NC(=O)[C@@H]1CCCN1C(=O)[C@H](CCC(=O)O)NC(=O)C(Cc1ccccc1)NC(=O)[C@H](CC(=O)O)NC(=O)CNC(=O)[C@H](CC(=O)O)NC(=O)[C@H](CC(N)=O)NC(=O)[C@H](Cc1cnc[nH]1)NC(=O)[C@H](CO)NC(=O)[C@H](CCC(N)=O)NC(=O)[C@@H]1CCCN1C(=O)[C@H](CCCNC(=N)N)N(C)C(=O)[C@@H]1CCCN1C(=O)C(Cc1ccccc1)NC(C)=O)C(=O)N1CCC[C@H]1C(=O)N[C@@H](CC(C)C)C(=O)O (stereo in doubt) | 2.8 |
